Reference: ChEMBL document CHEMBL4196050, “Design, synthesis, and biological evaluation of compounds with a new scaffold as anti-neuroinflammatory agents for the treatment of Alzheimer's disease” (Eur J Med Chem, 2018)
Calls of active or inactive are those of the source. The calls are words filed in the database; no cut-off is given here.

Key:
[1] = system: BV-2; assay: Antineuroinflammatory activity in mouse BV2 cells assessed as inhibition of LPS-induced NO production pretreated for 30 mins followed by LPS stimulation and measured after 24 hrs by Griess assay; type: functional, cell-based
In short: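 BV2 microglia plated at 4 × 10⁵ cells/mL and grown 48 h, then medium replaced. Compounds at various concentrations given 30 min before LPS; incubated 24 h at 37 °C. Equal volume of Griess reagent added to medium, 10 min at room temperature, absorbance read at 540 nm. % inhibition = (F_L − F_C)/(F_L − F₀) × 100. IC50 by nonlinear regression, ≥3 independent experiments, mean SEM.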

[2] = system: BV-2; assay: Antineuroinflammatory activity in mouse BV2 cells assessed as inhibition of LPS-induced TNFalpha production after 24 hrs by ELISA; type: functional, cell-based; conditions: BV-2, 24 h
In short: (§1)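 BV2 cells plated at 4 × 10⁵ cells/mL, grown 48 h, medium replaced with DMEM. Compound added first, then LPS; incubated 24 h at 37 °C. TNF-α or IL-1β in culture medium measured by ELISA. % inhibition = (F_L − F_C)/(F_L − F₀) × 100 against LPS-only and unstimulated cells. IC50 by nonlinear regression of ≥3 independent experiments, mean SEM.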

[3] = system: BV-2; assay: Antineuroinflammatory activity in mouse BV2 cells assessed as inhibition of LPS-induced IL-1beta production after 24 hrs by ELISA; type: functional, cell-based; conditions: BV-2, 24 h; in short: as §1
[4] = Permeability of the compound after 10 hrs by PAMPA; type: ADME; conditions: read-out: permeability
In short: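 PAMPA-BBB: filter coated with porcine brain lipid in dodecane (20 mg/mL); acceptor PBS/EtOH (7:3). DMSO stocks (5 mg/mL) diluted 50-fold in PBS/EtOH into donor wells. Sandwich left 10 h at 25 °C; acceptor concentration read by UV plate reader. Pe from volumes, filter area, time and acceptor/equilibrium absorbance. Means SD of ≥3 experiments; Pe > 4.7 × 10⁻⁶ cm/s taken as BBB-permeable.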

[5] = system: BV-2; assay: Antineuroinflammatory activity in mouse BV2 cells assessed as inhibition of LPS-induced iNOS production pretreated for 30 mins followed by LPS stimulation for 16 hrs by Western blot analysis; type: functional, cell-based
[6] = target: T1, NF-kappa-B inhibitor alpha (Mus musculus) (UniProt Q9Z1E3); assay: Inhibition of LPS-induced IkappaBalpha phosphorylation in mouse BV2 cells up to 10 uM preincubated for 30 mins followed by LPS-stimulation for 16 hrs by Western blot analysis; type: cell-based
T1 sequence (whole entry): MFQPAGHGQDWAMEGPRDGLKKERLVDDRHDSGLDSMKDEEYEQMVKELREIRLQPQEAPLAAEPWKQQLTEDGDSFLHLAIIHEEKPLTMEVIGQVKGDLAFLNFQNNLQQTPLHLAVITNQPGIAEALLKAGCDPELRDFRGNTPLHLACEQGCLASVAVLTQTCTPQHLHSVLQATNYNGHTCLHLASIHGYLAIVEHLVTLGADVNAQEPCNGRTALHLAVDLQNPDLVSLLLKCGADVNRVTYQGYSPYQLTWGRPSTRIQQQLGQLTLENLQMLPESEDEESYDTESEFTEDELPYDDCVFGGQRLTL
In short: (§2)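 BV2 cells in 6-well plates, with or without compound 30 min, then with or without LPS for 16 h. Lysed in RIPA with protease and phosphatase inhibitors; cytoplasmic and nuclear fractions separated; protein by BCA. Run on 10% SDS-PAGE, PVDF, milk/TBST block 2 h, primary antibody 4 °C overnight, secondary 2 h at room temperature, chemiluminescence. Phospho-ERK1/2 (Thr202/Tyr204), p38 (Thr180/Tyr182), JNK (Thr183/Tyr185), IκBα (Ser32); GAPDH and Lamin B references. Three independent experiments.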

[7] = target: Transcription factor p65 (Mus musculus) (UniProt Q04207); assay: Inhibition of LPS-induced p65 translocation from cytoplasm to nucleus in mouse BV2 cells up to 10 uM preincubated for 30 mins followed by LPS-stimulation for 16 hrs by Western blot analysis; type: cell-based; in short: as §2
[8] = target: Mitogen-activated protein kinase 1 and 3 (ERK2 and ERK1) (Mus musculus) (UniProt P63085+Q63844); assay: Inhibition of LPS-induced ERK1/2 phosphorylation in mouse BV2 cells up to 10 uM preincubated for 30 mins followed by LPS-stimulation for 16 hrs by Western blot analysis; type: cell-based; in short: as §2
[9] = species: Mus musculus; assay: Inhibition of LPS-induced JNK phosphorylation in mouse BV2 cells up to 10 uM preincubated for 30 mins followed by LPS-stimulation for 16 hrs by Western blot analysis; type: cell-based; in short: as §2
[10] = target: MAP kinase p38 (Mus musculus) (UniProt P47811+O08911+Q9WUI1+Q9Z1B7); assay: Inhibition of LPS-induced p38 phosphorylation in mouse BV2 cells up to 10 uM preincubated for 30 mins followed by LPS-stimulation for 16 hrs by Western blot analysis; type: cell-based; in short: as §2
[11] = Anti-inflammatory activity in LPS-induced mouse N9 cells assessed as reduction in IL-1beta production pretreated for 18 hrs followed LPS stimulation and measured after 48 hrs by ELISA; type: functional, cell-based

Sequence of Mitogen-activated protein kinase 1 and 3 (ERK2 and ERK1) (Mus musculus) (P63085 whole entry, looked up): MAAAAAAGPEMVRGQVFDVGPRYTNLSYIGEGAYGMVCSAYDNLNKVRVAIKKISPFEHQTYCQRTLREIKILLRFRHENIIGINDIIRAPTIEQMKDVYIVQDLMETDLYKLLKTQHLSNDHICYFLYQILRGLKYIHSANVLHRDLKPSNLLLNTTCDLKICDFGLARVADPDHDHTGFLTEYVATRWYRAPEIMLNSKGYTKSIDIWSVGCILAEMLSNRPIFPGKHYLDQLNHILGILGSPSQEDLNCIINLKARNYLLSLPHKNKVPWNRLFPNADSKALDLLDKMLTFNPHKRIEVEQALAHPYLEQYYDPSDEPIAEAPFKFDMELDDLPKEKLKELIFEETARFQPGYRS
Sequence of Mitogen-activated protein kinase 1 and 3 (ERK2 and ERK1) (Mus musculus) (Q63844 whole entry, looked up): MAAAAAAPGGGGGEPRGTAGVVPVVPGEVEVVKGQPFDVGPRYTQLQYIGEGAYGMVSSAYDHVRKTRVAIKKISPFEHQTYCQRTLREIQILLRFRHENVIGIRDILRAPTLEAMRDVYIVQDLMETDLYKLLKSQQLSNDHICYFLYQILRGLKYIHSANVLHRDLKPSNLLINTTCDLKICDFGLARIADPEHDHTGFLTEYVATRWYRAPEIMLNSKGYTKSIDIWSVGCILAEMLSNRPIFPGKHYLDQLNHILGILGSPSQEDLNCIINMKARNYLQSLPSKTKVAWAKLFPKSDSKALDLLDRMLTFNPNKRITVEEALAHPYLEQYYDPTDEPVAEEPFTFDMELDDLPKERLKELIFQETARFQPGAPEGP
Sequence of Transcription factor p65 (Mus musculus) (Q04207 whole entry): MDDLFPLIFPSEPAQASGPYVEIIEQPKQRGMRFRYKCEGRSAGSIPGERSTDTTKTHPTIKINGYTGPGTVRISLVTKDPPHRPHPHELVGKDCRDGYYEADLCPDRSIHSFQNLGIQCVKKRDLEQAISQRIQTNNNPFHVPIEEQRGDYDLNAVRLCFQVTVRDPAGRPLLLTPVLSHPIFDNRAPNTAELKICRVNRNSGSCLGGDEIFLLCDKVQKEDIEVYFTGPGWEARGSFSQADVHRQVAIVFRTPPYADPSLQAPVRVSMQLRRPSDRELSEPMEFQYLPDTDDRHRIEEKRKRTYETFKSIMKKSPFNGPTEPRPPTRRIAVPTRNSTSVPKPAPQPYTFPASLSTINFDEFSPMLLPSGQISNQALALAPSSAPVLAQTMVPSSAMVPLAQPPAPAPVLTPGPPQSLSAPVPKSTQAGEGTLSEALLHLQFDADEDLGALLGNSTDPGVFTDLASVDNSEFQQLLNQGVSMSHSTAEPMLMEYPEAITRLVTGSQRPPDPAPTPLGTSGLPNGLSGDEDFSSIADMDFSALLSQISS

Row | IC50 [1] [µM] | IC50 [2] [µM] | IC50 [3] [µM] | Papp at 10 h [4] [×10⁻⁶ cm/s] | inhibition [6] | inhibition [7] | inhibition [8] | inhibition [10] | IC50 [11] [µM] | SMILES | inhibition [5] | inhibition [9]
1 | 7.3 | 10.9 | 5.2 | 11.3 |  |  |  |  |  | O=C(/C(=C/c1ccccc1Cl)c1ccc(F)cc1)N1CCN(c2ncccn2)CC1 |  | 
2 | 7.9 | 5.9 | 2.4 | 14.9 |  |  |  |  |  | O=C(/C(=C/C=C/c1ccccc1)c1ccc(F)cc1)N1CCN(c2ncccn2)CC1 |  | 
3 | 22.4 | 26.5 | 15.2 | 14.7 |  |  |  |  |  | COc1ccc(/C=C(/C(=O)N2CCN(c3ncccn3)CC2)c2cccc(C(F)(F)F)c2)cc1 |  | 
4 | 1 | 2.6 | 0.5 | 12.6 | inactive | inactive | Active | Active |  | O=C(/C(=C/C=C/c1ccccc1)c1cccc(C(F)(F)F)c1)N1CCN(c2ncccn2)CC1 | Dose-dependent effect | Active
5 | > 50 | > 50 | > 50 | 7.4 |  |  |  |  |  | O=C(/C(=C/c1ccc(Cl)cc1)c1ccccc1)N1CCN(c2ncccn2)CC1 |  | 
6 | 12.6 | 16.2 | 7.8 | 11.2 |  |  |  |  |  | O=C(/C(=C/c1cccc(Cl)c1)c1ccccc1)N1CCN(c2ncccn2)CC1 |  | 
7 | 23.1 | 41.3 | 42.9 | 10.5 |  |  |  |  |  | COc1ccc(/C=C(/C(=O)N2CCN(c3ncccn3)CC2)c2ccc(F)cc2)cc1 |  | 
8 | 26.9 | 43.1 | 21.9 | 5.1 |  |  |  |  |  | O=C(/C(=C/c1ccc(Cl)cc1)c1cccc(C(F)(F)F)c1)N1CCN(c2ncccn2)CC1 |  | 
9 | 6.5 | 6.9 | 4.2 | 9.3 |  |  |  |  |  | O=C(/C(=C/c1ccc(C(F)(F)F)cc1)c1cccc(C(F)(F)F)c1)N1CCN(c2ncccn2)CC1 |  | 
10 | 11.1 | 9.5 | 8.7 | 1.1 |  |  |  |  |  | Oc1ccc(/C=C/c2cc(O)cc(O)c2)cc1 [RESVERATROL] |  | 
11 | 11 | 9.4 | 11.9 | 9.4 |  |  |  |  |  | O=C(/C(=C/c1cccc(Cl)c1)c1ccc(F)cc1)N1CCN(c2ncccn2)CC1 |  | 
12 | 42.6 | > 50 | > 50 | 12.7 |  |  |  |  |  | COc1ccc(O)c(/C=C(/C(=O)N2CCN(c3ncccn3)CC2)c2cccc(C(F)(F)F)c2)c1 |  | 
13 | 14.9 | 21.6 | 11.3 | 8.2 |  |  |  |  |  | O=C(/C(=C/c1ccc(C(F)(F)F)cc1)c1ccccc1)N1CCN(c2ncccn2)CC1 |  | 
14 | > 50 | 37.5 | 25.7 | 14.3 |  |  |  |  |  | O=C(/C(=C/c1ccc(F)cc1)c1ccc(F)cc1)N1CCN(c2ncccn2)CC1 |  | 
15 | 19.9 | 25.1 | 18.4 | 15.1 |  |  |  |  |  | O=C(/C(=C/c1ccccc1Cl)c1cccc(C(F)(F)F)c1)N1CCN(c2ncccn2)CC1 |  | 
16 | 25.1 | 17.8 | 36.4 | 7.8 |  |  |  |  |  | O=C(/C(=C/c1ccc(Cl)cc1)c1ccc(F)cc1)N1CCN(c2ncccn2)CC1 |  | 
17 | 9.9 | 23.7 | 18.4 | 13.8 |  |  |  |  |  | COc1ccccc1/C=C(/C(=O)N1CCN(c2ncccn2)CC1)c1ccc(F)cc1 |  | 
18 | 37.2 | 26.7 | 15.2 | 10.7 |  |  |  |  |  | O=C(/C(=C/c1cccc(Cl)c1)c1cccc(C(F)(F)F)c1)N1CCN(c2ncccn2)CC1 |  | 
19 |  |  |  |  |  |  |  |  | 0.0034 | Cc1cc(-c2ccccc2)nnc1C(=O)N1CCN(c2ncccn2)CC1 |  | 
20 | 46.8 | > 50 | > 50 | 6.4 |  |  |  |  |  | COc1ccc(O)c(/C=C(/C(=O)N2CCN(c3ncccn3)CC2)c2ccc(F)cc2)c1 |  | 
21 | 17.8 | 35.4 | > 50 | 14.3 |  |  |  |  |  | O=C(/C(=C/c1ccccc1)c1ccccc1)N1CCN(c2ncccn2)CC1 |  | 
22 | 10.1 | 17.6 | 9.3 | 9.4 |  |  |  |  |  | O=C(/C(=C/c1ccccc1Cl)c1ccccc1)N1CCN(c2ncccn2)CC1 |  | 
23 | 9.5 | 16.9 | 3.4 | 10.3 |  |  |  |  |  | COc1ccc(/C=C(/C(=O)N2CCN(c3ncccn3)CC2)c2ccccc2)cc1 |  | 
24 | 7.9 | 21.3 | 31.6 | 12.3 |  |  |  |  |  | COc1ccccc1/C=C(/C(=O)N1CCN(c2ncccn2)CC1)c1ccccc1 |  | 
25 | 3 | 6.6 | 8.9 | 7.6 |  |  |  |  |  | O=C(/C(=C/c1ccc(C(F)(F)F)cc1)c1ccc(F)cc1)N1CCN(c2ncccn2)CC1 |  | 
26 | 31.7 | 34.7 | 41.2 | 9.7 |  |  |  |  |  | COc1ccccc1/C=C(/C(=O)N1CCN(c2ncccn2)CC1)c1cccc(C(F)(F)F)c1 |  | 
27 | 15.6 | 19.8 | 31.2 | 12.3 |  |  |  |  |  | O=C(/C(=C/c1ccc(F)cc1)c1cccc(C(F)(F)F)c1)N1CCN(c2ncccn2)CC1 |  | 
28 | 39.8 | > 50 | 25.3 | 7.2 |  |  |  |  |  | O=C(/C(=C/c1ccccc1)c1cccc(C(F)(F)F)c1)N1CCN(c2ncccn2)CC1 |  | 
29 | 8.1 | 15.2 | 10.2 | 11.2 |  |  |  |  |  | O=C(/C(=C/c1ccccc1)c1ccc(F)cc1)N1CCN(c2ncccn2)CC1 |  | 
30 | 48.1 | 36.4 | 11.4 | 14.1 |  |  |  |  |  | COc1ccc(O)c(/C=C(/C(=O)N2CCN(c3ncccn3)CC2)c2ccccc2)c1 |  | 
